Key:
[1] = target: Mitogen-activated protein kinase 14 (Mus musculus, UniProt P47811); test: Tested in vitro for filter plate binding versus gamma-[33P]ATP in active recombinant murine FLAG-P38 alpha fusion protein (GST-Activating transcription factor-2).
MAP kinase p38 [2] = target: T1, MAP kinase p38 (Homo sapiens, UniProt O15264+Q15759+Q16539+P53778); test: Inhibition of Tumor necrosis factor alpha release from LPS-induced THP-1 cells by ELISA; assay type: functional, cell-based
In short: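 Human THP-1 monocytic cells stimulated with LPS. Human TNFα in the cell supernatant measured by ELISA.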

[3] = target: Mitogen-activated protein kinase 11 (Mus musculus, UniProt Q9WUI1); test: Displacement of [gamma-33P]-ATP binding from active recombinant murine FLAG-Mitogen-activated protein kinase p38 beta fusion protein (GST-ATF2)
In short: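 Filter-plate binding assay of compound competing with [γ-33P]ATP on active recombinant murine FLAG-tagged p38 fusion protein, with GST-ATF2. IC50 values are the average of two or more separate assays. Repeat determinations differed by ±20% on average.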

MAP kinase p38 [4] = target: T1, MAP kinase p38; test: Inhibition of LPS-induced p38-related Tumor necrosis factor alpha release in human whole blood; assay type: functional, tissue-based
[5] = target: Mitogen-activated protein kinase 9 (Homo sapiens) (UniProt P45984); test: Inhibition of recombinant human flag-tagged JNK2-beta-2 at 5000 nM; assay type: functional
In short: (§1)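 Kinase assay with recombinant human FLAG-tagged JNK2β fusion protein phosphorylating GST-ATF2. Phosphorylated GST-ATF2 detected by HTRF.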

MAP kinase p38 [6] = target: T1, MAP kinase p38; test: Inhibition of LPS-induced p38-related Tumor necrosis factor alpha release by THP-1 cells at 4000 nM; assay type: functional, cell-based
[7] = target: Mitogen-activated protein kinase 9 (Homo sapiens) (UniProt P45984); test: Inhibition of recombinant human flag-tagged JNK2-beta-2 at 10000 nM; assay type: functional; in short: as §1
[8] = target: Mitogen-activated protein kinase 11 (Mus musculus) (UniProt Q9WUI1); test: Displacement of [gamma-33P]-ATP from recombinant murine Mitogen-activated protein kinase p38 beta at 5000 nM
[9] = (§2) Ex vivo inhibition of Mitogen activated protein kinase activated protein 1 hr after 3 mg/kg dose; assay type: functional; conditions: Mus musculus
In short: (§3)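 BALB/c mice (n = 5 per compound) dosed ip at 3 mg/kg in DMSO/EtOH/PEG400/saline (10:10:60:20). Blood collected 1 h after dosing and murine MAPKAP activity measured ex vivo as % inhibition. Significance versus vehicle assessed at p < 0.05.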

Mus musculus [10] = organism: Mus musculus; test: Tested ex vivo for MAPKAP inhibition, activity expressed as plasma concentration; assay type: functional, organism-based
In short: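 Mice dosed ip at 3 mg/kg and plasma taken 1 h after dosing. Plasma compound level determined by bioassay: plasma was diluted in the p38 inhibition assay to find the dilution giving 50% inhibition (EC50). Concentration = free-compound p38 IC50 × 1/dilution factor.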

Mus musculus [11] = test: Tested ex vivo for MAPKAP plasma concentration at 1 hr after dosing; assay type: functional, organism-based
In short: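 BALB/c mice (n = 5) given 3 mg/kg ip in DMSO/EtOH/PEG400/saline (10:10:60:20); blood drawn 1 h post-dose. Plasma level determined by bioassay: serial plasma dilutions run in the p38 inhibition assay, and the compound's free p38 IC50 multiplied by 1/(plasma dilution giving 50% inhibition, EC50).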

Mus musculus [12] = test: as §2; assay type: functional, organism-based; set-up: dose 3 mg/kg; in short: as §3
MAP kinase p38 [13] = target: T1, MAP kinase p38; test: Inhibition of LPS-induced p38-related Tumor necrosis factor alpha release in human whole blood at 4000 nM; assay type: functional, tissue-based
[14] = target: Mitogen-activated protein kinase 11 (Mus musculus) (UniProt Q9WUI1); test: Displacement of [gamma-33P]-ATP from recombinant murine Mitogen-activated protein kinase p38 beta at 100 nM
[15] = target: Mitogen-activated protein kinase 14 (Mus musculus) (UniProt P47811); test: Inhibition of [gamma-33P]-ATP binding to recombinant murine p38 alpha at 100 nM
[16] = target: Mitogen-activated protein kinase 9 (Homo sapiens) (UniProt P45984); test: Inhibition of recombinant human flag-tagged JNK2-beta-2 at 1000 nM; assay type: functional; in short: as §1

Chain of Mitogen-activated protein kinase 14 (P47811 whole entry, the tested form may be a part): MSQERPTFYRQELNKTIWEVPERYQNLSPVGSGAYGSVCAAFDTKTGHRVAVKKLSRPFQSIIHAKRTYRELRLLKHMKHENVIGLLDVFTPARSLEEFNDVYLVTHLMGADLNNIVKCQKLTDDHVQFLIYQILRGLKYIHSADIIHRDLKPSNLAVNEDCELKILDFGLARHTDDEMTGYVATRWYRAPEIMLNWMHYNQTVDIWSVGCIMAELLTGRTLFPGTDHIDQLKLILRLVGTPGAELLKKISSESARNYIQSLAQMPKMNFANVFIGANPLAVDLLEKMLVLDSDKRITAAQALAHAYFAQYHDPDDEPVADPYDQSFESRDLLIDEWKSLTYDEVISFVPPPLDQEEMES
Chain of Mitogen-activated protein kinase 9 (Homo sapiens) (P45984 whole entry, looked up, the tested form may be a part): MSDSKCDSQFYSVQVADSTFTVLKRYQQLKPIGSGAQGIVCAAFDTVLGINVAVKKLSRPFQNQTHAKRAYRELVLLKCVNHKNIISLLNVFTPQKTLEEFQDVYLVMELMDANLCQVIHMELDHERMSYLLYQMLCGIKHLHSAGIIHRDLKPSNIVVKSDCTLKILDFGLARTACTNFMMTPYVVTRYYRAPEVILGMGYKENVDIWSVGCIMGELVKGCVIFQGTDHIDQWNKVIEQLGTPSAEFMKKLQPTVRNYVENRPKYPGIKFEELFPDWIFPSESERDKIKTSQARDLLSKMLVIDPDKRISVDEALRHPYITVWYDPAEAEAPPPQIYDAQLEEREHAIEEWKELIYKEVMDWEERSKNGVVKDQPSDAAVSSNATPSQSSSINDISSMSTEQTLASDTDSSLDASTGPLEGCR
Chain of Mitogen-activated protein kinase 11 (Mus musculus) (Q9WUI1 whole entry): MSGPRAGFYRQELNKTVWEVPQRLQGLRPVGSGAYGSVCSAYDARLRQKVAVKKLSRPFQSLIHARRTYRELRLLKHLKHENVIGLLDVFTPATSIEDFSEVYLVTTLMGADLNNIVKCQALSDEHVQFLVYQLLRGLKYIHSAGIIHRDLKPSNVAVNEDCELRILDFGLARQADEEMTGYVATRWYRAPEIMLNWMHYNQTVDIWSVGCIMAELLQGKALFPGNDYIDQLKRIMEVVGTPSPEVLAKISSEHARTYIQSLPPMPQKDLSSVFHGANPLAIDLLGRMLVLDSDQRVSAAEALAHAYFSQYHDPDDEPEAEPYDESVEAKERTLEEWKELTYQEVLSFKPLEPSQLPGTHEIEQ
Chain of Mitogen-activated protein kinase 11 (Q9WUI1 whole entry, the tested form may be a part): as the sequence (Q9WUI1 whole entry) above
Chain of Mitogen-activated protein kinase 14 (Mus musculus) (P47811 whole entry): as the sequence (P47811 whole entry, the tested form may be a part) above

Structure (SMILES)	IC50 [1] [nM]	IC50 (MAP kinase p38 [2]) [nM]	IC50 [3] [nM]	IC50 (MAP kinase p38 [4]) [nM]	inhibition [5] [%]	inhibition (MAP kinase p38 [6]) [%]	inhibition [7] [%]	further results
Cc1ccccc1N1N=C(c2c(-c3ccc(F)cc3Cl)nc3ccccn23)CCC1=O	14	22	94	220	4	–	–	–
O=c1ccc(-c2c(-c3ccc(F)cc3F)nc3ccccn23)nn1-c1c(Cl)cccc1Cl	22	–	112	1000	11	89	–	–
O=c1ccc(-c2c(-c3ccc(F)cc3Cl)nc3ccccn23)nn1-c1c(Cl)cccc1Cl	14	161	64	–	–	–	23	–
Cc1ccccc1-n1nc(-c2c(-c3cccc(Cl)c3Cl)nc3ccccn23)ccc1=O	22	6	44	500	–	–	15	–
O=C1CCC(c2c(-c3cccc(Cl)c3Cl)nc3ccccn23)=NN1c1c(Cl)cccc1Cl	2000	–	–	–	26	59	–	inhibition [8]: 57%
O=C1CCC(c2c(-c3ccc(F)cc3F)nc3ccccn23)=NN1c1c(Cl)cccc1Cl	8	10	63	205	–	–	22	–
Cc1ccccc1N1N=C(c2c(-c3ccc(F)cc3F)nc3ccccn23)CCC1=O	8	14	78	440	–	–	4	–
O=C1CCC(c2c(-c3ccc(F)cc3Cl)nc3ccccn23)=NN1c1c(Cl)cccc1Cl	42	180	670	–	–	–	0	–
O=c1ccc(-c2c(-c3ccc(F)cc3Cl)nc3ccccn23)nn1-c1ccccc1Cl	76	161	171	–	–	–	0	–
Cc1ccccc1-n1nc(-c2c(-c3ccc(F)cc3Cl)nc3ccccn23)ccc1=O	9	20	28	100	16	–	–	inhibition in vivo at 3 mg/kg [9]: 42%; Concentration (Mus musculus [10]): 810 nM
Cc1ccccc1-n1nc(-c2c(-c3ccc(F)cc3F)nc3ccccn23)ccc1=O	26	68	140	870	15	–	–	–
O=c1ncn2nc(Sc3ccc(F)cc3F)ccc2c1-c1c(Cl)cccc1Cl	–	–	–	–	–	–	–	Concentration (Mus musculus [11]): 1730 nM; inhibition (Mus musculus [12]): 29%
O=c1ccc(-c2c(-c3cccc(C(F)(F)F)c3)nc3ccccn23)nn1-c1ccccc1Cl	344	–	–	–	–	48	–	–
O=c1ccc(-c2c(-c3cccc(Cl)c3Cl)nc3ccccn23)nn1-c1c(Cl)cccc1Cl	270	–	890	–	14	65	–	–
O=C1CCC(c2c(-c3ccc(F)cc3Cl)nc3ccccn23)=NN1c1ccccc1Cl	208	400	2600	–	–	–	0	–
O=c1ccc(-c2c(-c3ccc(F)cc3)nc3ccccn23)nn1-c1c(Cl)cccc1Cl	49	70	153	–	–	–	40	inhibition (MAP kinase p38 [13]): 60%
O=C1CCC(c2c(-c3cccc(C(F)(F)F)c3)nc3ccccn23)=NN1c1ccccc1Cl	171	–	355	–	–	72	0	–
O=c1ccc(-c2c(-c3cccc(C(F)(F)F)c3)nc3ccccn23)nn1-c1c(Cl)cccc1Cl	1000	–	–	–	–	41	0	inhibition [8]: 50%
Cc1ccccc1N1N=C(c2c(-c3cccc(Cl)c3Cl)nc3ccccn23)CCC1=O	–	170	–	–	–	–	–	inhibition [14]: 33%; inhibition [15]: 36%; inhibition [16]: 0%

From ChEMBL document CHEMBL1145952, “Hybrid-designed inhibitors of p38 MAP kinase utilizing N-arylpyridazinones” (J Med Chem, 2003)
